Active and inactive are the calls of the source.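 The calls were made as follows, unless noted: active = visually confirmed hit in the image check and inhibition above 20%; inconclusive = visually confirmed hit but inhibition not above 20%; inactive = no visual hit in the image check.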
Key:
[1] = inhibitors of TNFa-induced NFkB p65 translocation, primary screen, imaging, HUVEC, MLSMR starter and 10KST1 sets (AID 438;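 active = inhibition above 20% together with a positive visual image hit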;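 also: compound added about 3h40 before a 20 min TNFalpha stimulation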;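 as to inhibition: signal is the nuclear over cytoplasmic p65 intensity ratio per well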); conditions: HUVEC TNFa-induced p65 nuclear translocation; cell count: measured here: nuclei count (cytotoxicity indicator), at 2.08 µM; inhibition: at 2 µM, stronger effect = higher value, 0% TNFa-plus-vehicle, 100% no-TNFa wells
[2] = inhibitors of mutant huntingtin aggregation, primary screen, imaging, exon1htt(103Q)mCFP cells, high-content imaging (AID 483;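 active = visual image review flags a hit and inhibition of aggregation exceeds 20%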;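 also: compound exposure lasted 3 days before fixation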;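 as to nuclei count: percent of the per-plate median nuclei count of sample wells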); conditions: exon1htt(103Q)mCFP cell line, aggregate imaging, at 2 µM; inhibition of aggregation: stronger effect = higher value; nuclei count: measured here: cell count, toxicity
[3] = inhibitors of E-selectin induction by TNFa, primary screen, imaging, HUVEC, immunofluorescence, MLSMR starter and 10KST1 sets (AID 487); conditions: HUVEC TNFalpha-induced E-selectin immunofluorescence imaging, at 2 µM; inhibition: stronger effect = higher value; nuclei count: measured here: cell number, toxicity;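 as to inhibition: signal is fraction of cell area covered by stained E-selectin grains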;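 as to nuclei count: 100% = median nuclei count of all wells on the same plate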
[4] = target: Voltage-gated potassium channel subunit beta-2 (Rattus norvegicus) (UniProt P62483); experiment: KvBeta enzyme negative modulators, primary screen, biochemical, NADPH fluorescence (AID 622;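 active = fluorescence slope higher than the sample average by over 3 SD, cut at about -0.22 in these data, passing the limit was not always enough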;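 also: slope of raw intensity against log time taken from 70 to 1610 s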); conditions: recombinant KvBeta, 4-cyanobenzaldehyde reduction, at 10 µM, stronger effect = higher value
[5] = target: Voltage-gated potassium channel subunit beta-2 (Rattus norvegicus) (UniProt P62483); experiment: KvBeta positive modulators, primary screen, biochemical, NADPH fluorescence (AID 623;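 active = NADPH fluorescence slope more negative than the mean of all samples by about 3 SD, 99.7% confidence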;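 also: fluorescence intensity change per second fitted from 20 to 320 s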); conditions: Recombinant KvBeta, NADPH fluorescence decrease slope, 10 min; at 10 µM; stronger effect = lower value
[6] = target: Muscarinic acetylcholine receptor M4 (Homo sapiens) (UniProt P08173); experiment: compounds altering M4/GIRK thallium flux, either direction, primary screen, M4 allosteric agonist project, cell-based, HEK293 M4/GIRK, BTC-AM (AID 625;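 active = fluorescence slope after compound addition differing from the mean of all tested samples at 99.7% confidence, mostly higher but some lower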;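 also: thallium influx through GIRK channels coupled to M4 in HEK293 cells with BTC-AM dye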); conditions: at 10 µM, actives lie on both sides
Procedure, shortened: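 Material: HEK293 cells with M4 receptor and GIRK channels; Times: cells overnight at 37 °C, BTC-AM loading 1 h, reads 2 min total; Technique: kinetic BTC-AM fluorescence sampled at 1 Hz, 10 s pre-addition baseline; Read-out basis: slope over 15–24 s of trace normalized to starting intensity; Controls: carbachol positive, DMSO negative.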

[7] = inhibitors of Sendai virus-induced IRF3 signaling, primary screen, TLR/RLR signaling modifier project, cell-based, Sendai virus stimulus, luciferase, 10K MLSCN set (AID 602276;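 active = inhibition at or above 50% at 10 µM; inactive = inhibition below 50%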;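 also: firefly luciferase from ISG56 promoter only with Renilla not read in this screen; 0% = Sendai virus plus DMSO and 100% = medium plus DMSO without virus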); conditions: HEK293 RL24 IRF3 luciferase reporter, at 10 µM, stronger effect = higher value
[8] = inhibitors of poly I:C-induced TLR3 signaling, primary screen, cell-based, poly I:C stimulus, luciferase, 10K MLSCN set (AID 602277;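 active = inhibition of the reporter signal at or above 50%; inactive = inhibition below 50%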); conditions: HEK293-TLR3 RL24 IRF3 luciferase reporter, at 10 µM, stronger effect = higher value

Chain of Muscarinic acetylcholine receptor M4 (Homo sapiens) (P08173 whole entry, looked up): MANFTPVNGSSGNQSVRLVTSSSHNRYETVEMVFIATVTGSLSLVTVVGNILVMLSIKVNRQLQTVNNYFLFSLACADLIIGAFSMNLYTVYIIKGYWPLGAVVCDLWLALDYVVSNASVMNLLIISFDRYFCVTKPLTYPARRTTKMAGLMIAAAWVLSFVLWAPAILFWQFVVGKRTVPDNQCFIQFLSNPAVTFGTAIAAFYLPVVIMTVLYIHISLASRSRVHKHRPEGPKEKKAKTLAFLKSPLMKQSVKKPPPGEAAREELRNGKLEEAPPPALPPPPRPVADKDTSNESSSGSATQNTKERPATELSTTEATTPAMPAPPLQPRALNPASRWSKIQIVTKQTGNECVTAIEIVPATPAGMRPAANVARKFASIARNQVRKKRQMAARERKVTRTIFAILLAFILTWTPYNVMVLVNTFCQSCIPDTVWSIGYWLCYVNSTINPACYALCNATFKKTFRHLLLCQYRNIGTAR
Chain of Voltage-gated potassium channel subunit beta-2 (Rattus norvegicus) (P62483 whole entry, looked up): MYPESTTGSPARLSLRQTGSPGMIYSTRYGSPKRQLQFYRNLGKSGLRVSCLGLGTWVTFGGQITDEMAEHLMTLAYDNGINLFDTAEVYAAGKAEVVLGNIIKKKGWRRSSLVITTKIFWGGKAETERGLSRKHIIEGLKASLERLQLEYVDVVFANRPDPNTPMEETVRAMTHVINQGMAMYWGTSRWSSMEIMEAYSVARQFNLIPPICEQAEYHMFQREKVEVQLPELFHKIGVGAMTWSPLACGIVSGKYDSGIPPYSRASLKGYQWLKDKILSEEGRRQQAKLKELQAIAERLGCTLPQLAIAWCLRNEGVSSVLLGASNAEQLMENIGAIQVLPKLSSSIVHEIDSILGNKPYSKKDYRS

COc1ccccc1C(=O)Nc1ccc(N2CCN(S(C)(=O)=O)CC2)cc1
cell count [1]: 320 | inhibition [1]: -6.8% (inactive) | inhibition of aggregation [2]: 7% (inactive) | nuclei count [2]: 127% | inhibition [3]: 18.3% (inactive) | nuclei count [3]: 116% | fluorescence slope [4]: -0.242 (inactive) | NADPH fluorescence slope [5]: -2.5e-06 (inactive) | fluorescence slope [6]: 0.00706 (inactive) | inhibition [7]: -8.58% (inactive) | inhibition [8]: -50.2% (inactive)

CN(C)S(=O)(=O)c1ccc(C(=O)Nc2ccccc2C(=O)O)cc1
cell count [1]: 487 | inhibition [1]: -8.9% (inactive) | inhibition of aggregation [2]: 13.1% (inactive) | nuclei count [2]: 83% | inhibition [3]: -1.2% (inactive) | nuclei count [3]: 78% | fluorescence slope [4]: -0.52 (inactive) | NADPH fluorescence slope [5]: -3.3e-05 (inactive) | fluorescence slope [6]: 0.00545 (inactive) | inhibition [7]: 2.15% (inactive) | inhibition [8]: 46.7% (inactive)

Cc1cc(O)c(NC(=O)c2ccc(Br)o2)cc1C
cell count [1]: 394 | inhibition [1]: 5.5% (inactive) | inhibition of aggregation [2]: -12.4% (inactive) | nuclei count [2]: 103% | inhibition [3]: -6.8% (inactive) | nuclei count [3]: 116% | fluorescence slope [4]: -0.299 (inactive) | NADPH fluorescence slope [5]: -6.1e-05 (inactive) | fluorescence slope [6]: 0.00583 (inactive) | inhibition [7]: 8.6% (inactive) | inhibition [8]: -53.5% (inactive)

Cc1nc(SCC#N)c2c(C)c(C)sc2n1
cell count [1]: 818 | inhibition [1]: -4.3% (inactive) | inhibition of aggregation [2]: -3.4% (inactive) | nuclei count [2]: 101% | inhibition [3]: -84.3% (inactive) | nuclei count [3]: 118% | fluorescence slope [4]: -0.551 (inactive) | NADPH fluorescence slope [5]: -2.7e-05 (inactive) | fluorescence slope [6]: 0.00593 (inactive) | inhibition [7]: 10.7% (inactive) | inhibition [8]: -9.75% (inactive)

O=S(=O)(c1ccccc1)N1CCN(C2CCCCCCC2)CC1
cell count [1]: 221 | inhibition [1]: 9.7% (inactive) | inhibition of aggregation [2]: 9% (inactive) | nuclei count [2]: 80.6% | inhibition [3]: -53.1% (inactive) | nuclei count [3]: 148% | fluorescence slope [4]: -0.479 (inactive) | NADPH fluorescence slope [5]: -1.1e-05 (inactive) | fluorescence slope [6]: 0.00309 (inactive) | inhibition [7]: -8.03% (inactive) | inhibition [8]: -10% (inactive)

CCOc1ccc(-n2c(=O)cc(N3CCN(c4ccccc4)CC3)[nH]c2=O)cc1
cell count [1]: 542 | inhibition [1]: -4.4% (inactive) | inhibition of aggregation [2]: -3.5% (inactive) | nuclei count [2]: 87.1% | inhibition [3]: -40.5% (inactive) | nuclei count [3]: 108% | fluorescence slope [4]: -0.411 (inactive) | NADPH fluorescence slope [5]: -1.6e-05 (inactive) | fluorescence slope [6]: 0.00553 (inactive) | inhibition [7]: 12.1% (inactive) | inhibition [8]: 11.2% (inactive)

CCOC(=O)N1CCC(NC(=O)CCc2c(C)nc3c(c(C)nn3C(C)(C)C)c2C)CC1
cell count [1]: 650 | inhibition [1]: 2.6% (inactive) | inhibition of aggregation [2]: 7.1% (inactive) | nuclei count [2]: 138% | inhibition [3]: -8.7% (inactive) | nuclei count [3]: 106% | fluorescence slope [4]: -0.397 (inactive) | NADPH fluorescence slope [5]: 3.3e-05 (inactive) | fluorescence slope [6]: 0.00517 (inactive) | inhibition [7]: 11% (inactive) | inhibition [8]: -3.64% (inactive)

COc1ccccc1-c1coc2c(CN3CCN(CCO)CC3)c(O)ccc2c1=O
cell count [1]: 615 | inhibition [1]: -0.2% (inactive) | inhibition of aggregation [2]: -9.4% (inactive) | nuclei count [2]: 102% | inhibition [3]: -16% (inactive) | nuclei count [3]: 105% | fluorescence slope [4]: -0.027 (active) | NADPH fluorescence slope [5]: 5.8e-06 (inactive) | fluorescence slope [6]: 0.0043 (inactive) | inhibition [7]: 12.9% (inactive) | inhibition [8]: 5.54% (inactive)

CCOc1ccc2c(c1)sc1nc(C(=O)OC)cc(=O)n12
cell count [1]: 432 | inhibition [1]: 7.5% (inactive) | inhibition of aggregation [2]: -10.2% (inactive) | nuclei count [2]: 109% | inhibition [3]: -0.5% (inactive) | nuclei count [3]: 108% | fluorescence slope [4]: -0.175 (inactive) | NADPH fluorescence slope [5]: -1.7e-05 (inactive) | fluorescence slope [6]: 0.00476 (inactive) | inhibition [7]: 13.7% (inactive) | inhibition [8]: 19.3% (inactive)

COc1ccc(NC(=O)CCNC(=O)Cn2ccc3ccccc3c2=O)c(OC)c1
cell count [1]: 707 | inhibition [1]: -8.4% (inactive) | inhibition of aggregation [2]: 22.3% (inactive) | nuclei count [2]: 101% | inhibition [3]: -39.3% (inactive) | nuclei count [3]: 115% | fluorescence slope [4]: -0.331 (inactive) | NADPH fluorescence slope [5]: -5.9e-05 (inactive) | fluorescence slope [6]: 0.00839 (inactive) | inhibition [7]: 14.4% (inactive) | inhibition [8]: 15.6% (inactive)

CCC(=O)N(Cc1cc2c(C)ccc(C)c2[nH]c1=O)C1CCCCC1
cell count [1]: 689 | inhibition [1]: -5.6% (inactive) | inhibition of aggregation [2]: 1.1% (inactive) | nuclei count [2]: 93.2% | inhibition [3]: -36.3% (inactive) | nuclei count [3]: 100% | fluorescence slope [4]: -0.474 (inactive) | NADPH fluorescence slope [5]: -3.7e-05 (inactive) | fluorescence slope [6]: 0.00636 (inactive) | inhibition [7]: 13.6% (inactive) | inhibition [8]: 25.2% (inactive)

CCCOc1ccc(-c2nnn(CC(=O)Nc3cccc(C(=O)OC)c3)n2)cc1
cell count [1]: 380 | inhibition [1]: -2.1% (inactive) | inhibition of aggregation [2]: -8.7% (inactive) | nuclei count [2]: 109% | inhibition [3]: -27.4% (inactive) | nuclei count [3]: 112% | fluorescence slope [4]: -0.503 (inactive) | NADPH fluorescence slope [5]: 0.000154 (inactive) | fluorescence slope [6]: 0.00964 (inactive) | inhibition [7]: 11.3% (inactive) | inhibition [8]: -4.78% (inactive)

CCCCCCC(=O)c1c(C)[nH]c(C(=O)OCC)c1C
cell count [1]: 310 | inhibition [1]: -4.2% (inactive) | inhibition of aggregation [2]: 14.4% (inactive) | nuclei count [2]: 59.6% | inhibition [3]: -54.5% (inactive) | nuclei count [3]: 102% | fluorescence slope [4]: -0.517 (inactive) | NADPH fluorescence slope [5]: -2.8e-05 (inactive) | fluorescence slope [6]: 0.00442 (inactive) | inhibition [7]: -13.2% (inactive) | inhibition [8]: -55.3% (inactive)

Cc1ccc(N2CC(C(=O)N3CCN(C(=O)c4ccco4)CC3)CC2=O)cc1 (centres undefined)
cell count [1]: 600 | inhibition [1]: 2.2% (inactive) | inhibition of aggregation [2]: -16.3% (inactive) | nuclei count [2]: 114% | inhibition [3]: -39.1% (inactive) | nuclei count [3]: 100% | fluorescence slope [4]: -0.571 (inactive) | NADPH fluorescence slope [5]: -5.1e-05 (inactive) | fluorescence slope [6]: 0.00509 (inactive) | inhibition [7]: 17.5% (inactive) | inhibition [8]: 21.1% (inactive)

— PubChem BioAssay
